# In PMC3423956 (European journal of medicinal chemistry, 2009):
# Legend:
# HSV-1 (strain F) = experiment: HSV-1 plaque reduction assay in Vero cells; type: cell-based; conditions: Human alphaherpesvirus 1, Vero
# Stability in solution = type: physicochemical; conditions: for conversion to ACV: water
# Method in brief: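 Test compound was diluted from a freshly made stock into water and into methanol. Half was kept at room temperature and half in the autosampler at 4°C. Samples were injected every 15 min for 2 hr, then hourly, daily and weekly. Analysis was LC-MS/MS on a C18 column (ammonium formate pH 3 or water / methanol gradient, 30°C, ESI+, SRM). Guanine-analog formation was quantified against parent-nucleoside and acyclovir calibrations (10–1000 nM).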
# [1] = tested on: herpes simplex virus (HSV); conditions: cited from earlier work
# [2] = tested on: HCV subgenomic RNA replicon; experiment: Anti-HCV activity in Huh-7 cells with HCV subgenomic RNA replicon system; type: cell-based; conditions: Hepatitis C virus, Huh-7, read-out: Anti-HCV activity Huh-7 cells EC50, Huh-7 cells, HCV replicon
Structure (SMILES),reversion to parent nucleoside (7 or 8) (Stability in solution; after 3 weeks),EC50 [2],further results
"Nc1nc2c(ncn2COCCO)c(=O)[nH]1 [ACV, acyclovir]",,,EC50 (HSV-1 (strain F); read-out: Activity against HSV-1 EC50): 75 nM; EC90 (HSV-1 (strain F); read-out: Activity against HSV-1 EC90): 700 nM
"COc1ccc(-c2cn3c(O)c4ncn(COCCO)c4nc3n2)cc1 [Compound 3, 6-(4-MeOPh)-TACV]",,,conversion to ACV (Stability in solution; after 3 weeks): 35%; conversion to ACV (Stability in solution; after 4 days): 4%; activity against herpes simplex virus (HSV) compared with parent [1]: as active as their parent congeners
"COc1ccc(-c2cn3c(=O)c4ncn([C@H]5C[C@H](N=[N+]=[N-])[C@@H](CO)O5)c4nc3[nH]2)cc1 [Compound 32, 3-(3-Azido-2,3-dideoxy-β-D-erythro-pentofuranosyl)-3,9-dihydro-6-(4-methoxyphenyl)-9-oxo-5H-imidazo-[1,2-a]purine]",60%,,
"COc1ccc(-c2cn3c(=O)c4ncn([C@@H]5O[C@H](CO)[C@@H](O)[C@@]5(C)O)c4nc3[nH]2)cc1 [Compound 36, 3-(β-D-2-C-Methyl-ribofuranosyl)-3,9-dihydro-6-(4-methoxy-phenyl)-9-oxo-5H-imidazo-[1,2-a]purine]",30%,< 10000 nM,
"C[C@@]1(O)[C@H](O)[C@@H](CO)O[C@H]1n1cnc2c(=O)n3cc(-c4cccs4)[nH]c3nc21 [Compound 39, 3-(β-D-2-C-Methyl-ribofuranosyl)-3,9-dihydro-6-(2-thienyl)-9-oxo-5H-imidazo-[1,2-a]purine]",60%,< 10000 nM,
